Reference: ChEMBL document CHEMBL3085664, “Structure-activity relationship of imidazopyridinium analogues as antagonists of neuropeptide s receptor” (J Med Chem, 2013)
pIC50: −log10 of the molar value.

Legend:
Neuropeptide S receptor [1] = biological target: T1, Neuropeptide S receptor (Homo sapiens, UniProt Q6W5P4); test: Antagonist activity at neuropeptide S receptor (unknown origin) expressed in CHO cells assessed as inhibition of NPS-induced ERK activation after 20 mins by HTRF assay; type: cell-based
T1 sequence (Q6W5P4 whole entry): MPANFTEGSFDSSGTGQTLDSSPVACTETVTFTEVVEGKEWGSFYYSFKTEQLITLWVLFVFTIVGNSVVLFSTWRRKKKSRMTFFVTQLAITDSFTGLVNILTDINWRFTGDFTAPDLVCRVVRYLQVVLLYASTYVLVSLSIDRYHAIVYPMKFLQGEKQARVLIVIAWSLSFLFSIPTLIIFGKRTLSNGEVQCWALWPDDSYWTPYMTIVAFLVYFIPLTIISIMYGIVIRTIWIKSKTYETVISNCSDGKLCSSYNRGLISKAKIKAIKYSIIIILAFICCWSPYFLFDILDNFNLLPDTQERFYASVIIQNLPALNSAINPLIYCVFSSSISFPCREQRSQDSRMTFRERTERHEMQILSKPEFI

[2] = Chemical stability of the compound in phosphate-buffered saline after 48 hrs; type: physicochemical; conditions: buffer
Summary of the method: (§1)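 Compound was held in Hank's balanced buffer solution or PBS for 48 hours and checked for decomposition to other species.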

Neuropeptide S receptor [3] = biological target: T1, Neuropeptide S receptor; test: Displacement of [125I]Tyr10-NPS from neuropeptide S receptor (unknown origin)
Summary of the method: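 Whole CHO cells stably expressing human NPSR at 90–95% confluency in 24-well plates. Cells were incubated with 0.15 nM [125I]Y10-NPS plus increasing compound or unlabeled NPS in DMEM/0.1% BSA, 20°C, 1.5 hr. Nonspecific binding was defined with 1 µM unlabeled human NPS. Cells were washed, lysed in 1 N NaOH and counted by liquid scintillation. IC50 from one experiment in duplicate.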

[4] = Chemical stability of the compound in HBBS buffer after 48 hrs; type: physicochemical; summary of the method: as §1
Neuropeptide S receptor [5] = biological target: T1, Neuropeptide S receptor; test: Antagonist activity at neuropeptide S receptor (unknown origin) assessed as intracellular calcium level by cell based assay; type: functional
Summary of the method: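 CHO cells stably expressing NPSR were seeded at 2000 cells/well and incubated overnight at 37 °C, 5% CO2. They were loaded with no-wash calcium dye for 1 h, then preincubated with compound in DMSO for 10 min. Stimulation used NPS at EC80 in PBS/0.1% BSA/0.05% Tween-20 with 500 µM Ro 20-1724. Kinetic fluorescence was read at 1 Hz: 6 s baseline, then 4 min. IC50 is the mean ± SD of two independent experiments, each in duplicate.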

Neuropeptide S receptor [6] = biological target: T1, Neuropeptide S receptor; test: Antagonist activity at neuropeptide S receptor (unknown origin) expressed in CHO cells assessed as cAMP level after 30 mins by […] assay; type: functional, cell-based; conditions: read-out: IC50
Summary of the method: (§2)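 CHO cells stably expressing NPSR, 1800 cells/well in 1536-well format, seeded overnight at 37°C in medium without Geneticin. Stimulation buffer (PBS, 0.1% BSA, 0.05% Tween-20, 500µM Ro 20-1724, EC80 NPS) was added for 30 min at 37°C. cAMP was read by HTRF (d2-cAMP/cryptate anti-cAMP in lysis buffer, 30 min). IC50 is the mean with SD of two independent experiments, each run in duplicate.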

Neuropeptide S receptor [7] = biological target: T1, Neuropeptide S receptor; test: Antagonist activity at neuropeptide S receptor (unknown origin) expressed in CHO cells assessed as inhibition of NPS-induced calcium mobilization after 10 mins by fluorescence assay; type: functional, cell-based; conditions: read-out: IC50
Summary of the method: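 CHO-NPSR cells, 2000/well in 1536-well plates, incubated overnight, then loaded with no-wash calcium dye for 1 h at 37°C. Compound in DMSO was added for 10 min. Baseline fluorescence was recorded 6 s at 1 Hz, then EC80 NPS in stimulation buffer was added and recording continued 4 min at 1 Hz on a kinetic reader. IC50 is the mean with SD of two independent experiments in duplicate.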

Neuropeptide S receptor [8] = biological target: T1, Neuropeptide S receptor; test: Antagonist activity at neuropeptide S receptor (unknown origin) assessed as cAMP level by cell based assay; type: functional; summary of the method: as §2

## Cc1c(P(=S)(c2ccccc2)c2ccccc2)[n+]2ccccc2n1C.[I-]
Neuropeptide S receptor [1]
  pIC50: 7.52
[2]
  Stability: Stable
Neuropeptide S receptor [3]
  pIC50: 7.08
[4]
  Stability: Stable
Neuropeptide S receptor [5]
  pIC50: 7.29
Neuropeptide S receptor [6]
  pIC50: 5.77
Neuropeptide S receptor [7]
  pIC50: 7.29
Neuropeptide S receptor [8]
  pIC50: 5.77
